In ChEMBL document CHEMBL2321795, “Solubility-driven optimization of (pyridin-3-yl) benzoxazinyl-oxazolidinones leading to a promising antibacterial agent” (J Med Chem, 2013):
Converted amounts (≈) assume the structure as drawn.

Legend:
Type in all cases: functional
Enterococcus faecalis [1] = assay: Antibacterial activity against Enterococcus faecalis after 16 hrs by NCCLS agar dilution method
Procedure, shortened: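 Agar dilution MIC per NCCLS, 6 E. faecalis strains. Stock was 320 μg/mL in 50% water/DMSO, serially 2-fold diluted in sterile water, then 10-fold into Mueller–Hinton agar to give 16–0.03125 μg/mL final. Inocula came from MH broth cultures grown 8 h at 35 °C, adjusted to 0.5 McFarland and spotted by multipoint inoculator. Plates were read after 16 h at 35 °C.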

Streptococcus pneumoniae = assay: Antibacterial activity against penicillin-resistant Streptococcus pneumoniae after 16 hrs by NCCLS agar dilution method
Procedure, shortened: (§1)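 Agar dilution MIC. Stocks were 320 μg/mL in 50% aqueous DMSO, 2-fold serially diluted in sterile water, then diluted 10-fold into Mueller–Hinton agar to give 16–0.03125 μg/mL final. Organisms were grown in MH broth at 35 °C for 8 h and adjusted to 0.5 McFarland. They were spotted onto drug-containing plates with a multipoint inoculator and incubated at 35 °C for 16 h. Linezolid was the positive control.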

[2] = test system: Staphylococcus epidermidis; assay: Antibacterial activity against methicillin-resistant Staphylococcus epidermidis after 16 hrs by NCCLS agar dilution method; procedure, shortened: as §1
[3] = test system: Staphylococcus epidermidis; assay: Antibacterial activity against methicillin-sensitive Staphylococcus epidermidis after 16 hrs by NCCLS agar dilution method; procedure, shortened: as §1
Staphylococcus aureus [4] = assay: Antibacterial activity against methicillin-resistant Staphylococcus aureus after 16 hrs by NCCLS agar dilution method; procedure, shortened: as §1
Staphylococcus aureus [5] = assay: Antibacterial activity against methicillin-sensitive Staphylococcus aureus after 16 hrs by NCCLS agar dilution method; procedure, shortened: as §1
Enterococcus faecium = assay: Antibacterial activity against linezolid-resistant Enterococcus faecium after 16 hrs by NCCLS agar dilution method; procedure, shortened: as §1
Enterococcus faecalis [6] = assay: Antibacterial activity against linezolid-resistant Enterococcus faecalis after 16 hrs by NCCLS agar dilution method; procedure, shortened: as §1
[7] = test system: Staphylococcus epidermidis; assay: Antibacterial activity against linezolid-resistant Staphylococcus epidermidis after 16 hrs by NCCLS agar dilution method; procedure, shortened: as §1
Staphylococcus aureus [8] = assay: Antibacterial activity against linezolid-resistant Staphylococcus aureus after 16 hrs by NCCLS agar dilution method; procedure, shortened: as §1
Staphylococcus aureus [9] = assay: Antibacterial activity against Staphylococcus aureus ATCC 29213 after 16 hrs by NCCLS agar dilution method; conditions: ATCC 29213, 16 h; procedure, shortened: as §1

SMILES	MIC (Enterococcus faecalis [1])	MIC (Streptococcus pneumoniae)	MIC [2]	MIC [3]	MIC (Staphylococcus aureus [4])	MIC (Staphylococcus aureus [5])	MIC (Enterococcus faecium)	MIC (Enterococcus faecalis [6])	MIC [7]	MIC (Staphylococcus aureus [8])	MIC (Staphylococcus aureus [9])
CN1CCC[C@H]2CN(c3ccc(-c4ccc5c(c4)OC[C@H]4[C@H](CO)OC(=O)N54)cn3)C[C@H]21	> 32 µg/mL	> 32 µg/mL	8 µg/mL (≈ 18.3 µM)	4 µg/mL (≈ 9.16 µM)	8 µg/mL (≈ 18.3 µM)	8 µg/mL (≈ 18.3 µM)					
O=C1O[C@@H](CO)CN1c1ccc(-c2ccc3c(c2)OC[C@H]2[C@H](CO)OC(=O)N32)cn1	0.5 µg/mL (≈ 1.21 µM)	0.5 µg/mL (≈ 1.21 µM)	0.5 µg/mL (≈ 1.21 µM)	0.5 µg/mL (≈ 1.21 µM)	0.5 µg/mL (≈ 1.21 µM)	0.5 µg/mL (≈ 1.21 µM)					
O=C1O[C@@H](CO)[C@@H]2COc3cc(-c4ccc(N5CCC(O)CC5)nc4)ccc3N12	> 32 µg/mL	2 µg/mL (≈ 5.03 µM)	2 µg/mL (≈ 5.03 µM)	4 µg/mL (≈ 10.1 µM)	2 µg/mL (≈ 5.03 µM)	2 µg/mL (≈ 5.03 µM)					
CN1CCN(c2ccc(-c3ccc4c(c3)OC[C@H]3[C@H](CO)OC(=O)N43)cn2)C(=O)C1	16 µg/mL (≈ 39 µM)	4 µg/mL (≈ 9.75 µM)	2 µg/mL (≈ 4.87 µM)	2 µg/mL (≈ 4.87 µM)	2 µg/mL (≈ 4.87 µM)	2 µg/mL (≈ 4.87 µM)					
CC(=O)c1ccc(-c2ccc3c(c2)OC[C@H]2[C@H](CO)OC(=O)N32)cn1	2 µg/mL (≈ 5.88 µM)	8 µg/mL (≈ 23.5 µM)	4 µg/mL (≈ 11.8 µM)	4 µg/mL (≈ 11.8 µM)	2 µg/mL (≈ 5.88 µM)	2 µg/mL (≈ 5.88 µM)					
NCC1CN(c2ccc(-c3ccc4c(c3)OC[C@H]3[C@H](CO)OC(=O)N43)cn2)C(=O)O1 (stereo partly specified)	1 µg/mL (≈ 2.42 µM)	2 µg/mL (≈ 4.85 µM)	2 µg/mL (≈ 4.85 µM)	0.5 µg/mL (≈ 1.21 µM)	1 µg/mL (≈ 2.42 µM)	1 µg/mL (≈ 2.42 µM)					
Cn1nnc(-c2ccc(-c3ccc(N4C[C@H](CO)OC4=O)cc3F)cn2)n1 [TEDIZOLID]							2 µg/mL (≈ 5.4 µM)	2 µg/mL (≈ 5.4 µM)	2 µg/mL (≈ 5.4 µM)	8 µg/mL (≈ 21.6 µM)	0.25 µg/mL (≈ 0.675 µM)
CN1CC(c2ccc(-c3ccc4c(c3)OC[C@H]3[C@H](CO)OC(=O)N43)cn2)OC1=O (stereo partly specified)	1 µg/mL (≈ 2.52 µM)	1 µg/mL (≈ 2.52 µM)	0.5 µg/mL (≈ 1.26 µM)	0.25 µg/mL (≈ 0.629 µM)	0.5 µg/mL (≈ 1.26 µM)	0.5 µg/mL (≈ 1.26 µM)					
O=C1O[C@H](CO)CN1c1ccc(-c2ccc3c(c2)OC[C@H]2[C@H](CO)OC(=O)N32)cn1	0.5 µg/mL (≈ 1.21 µM)	0.5 µg/mL (≈ 1.21 µM)	0.5 µg/mL (≈ 1.21 µM)	0.5 µg/mL (≈ 1.21 µM)	0.5 µg/mL (≈ 1.21 µM)	0.5 µg/mL (≈ 1.21 µM)					
O=C1O[C@@H](CO)[C@@H]2COc3cc(-c4ccc(Cn5cnnn5)nc4)ccc3N12	4 µg/mL (≈ 10.5 µM)	4 µg/mL (≈ 10.5 µM)	1 µg/mL (≈ 2.63 µM)	1 µg/mL (≈ 2.63 µM)	2 µg/mL (≈ 5.26 µM)	2 µg/mL (≈ 5.26 µM)					
CC(C)(O)c1ccc(-c2ccc3c(c2)OC[C@H]2[C@H](CO)OC(=O)N32)cn1	4 µg/mL (≈ 11.2 µM)	2 µg/mL (≈ 5.61 µM)	2 µg/mL (≈ 5.61 µM)	1 µg/mL (≈ 2.81 µM)	1 µg/mL (≈ 2.81 µM)	1 µg/mL (≈ 2.81 µM)					
CN1CCN(c2ccc(-c3ccc4c(c3)OC[C@H]3[C@H](CO)OC(=O)N43)cn2)C1=O	8 µg/mL (≈ 20.2 µM)	4 µg/mL (≈ 10.1 µM)	4 µg/mL (≈ 10.1 µM)	2 µg/mL (≈ 5.05 µM)	2 µg/mL (≈ 5.05 µM)	2 µg/mL (≈ 5.05 µM)					
O=C1O[C@@H](CO)[C@@H]2COc3cc(-c4ccc(C5(O)CCCC5)nc4)ccc3N12	2 µg/mL (≈ 5.23 µM)	2 µg/mL (≈ 5.23 µM)	1 µg/mL (≈ 2.61 µM)	1 µg/mL (≈ 2.61 µM)	1 µg/mL (≈ 2.61 µM)	2 µg/mL (≈ 5.23 µM)					
NC1(c2ccc(-c3ccc4c(c3)OC[C@H]3[C@H](CO)OC(=O)N43)cn2)CC1	2 µg/mL (≈ 5.66 µM)	1 µg/mL (≈ 2.83 µM)	1 µg/mL (≈ 2.83 µM)	1 µg/mL (≈ 2.83 µM)	1 µg/mL (≈ 2.83 µM)	2 µg/mL (≈ 5.66 µM)					
CN1CCN(c2ccc(-c3ccc4c(c3)OC[C@H]3[C@H](CO)OC(=O)N43)cn2)CC1	2 µg/mL (≈ 5.04 µM)	4 µg/mL (≈ 10.1 µM)	4 µg/mL (≈ 10.1 µM)	2 µg/mL (≈ 5.04 µM)	4 µg/mL (≈ 10.1 µM)	2 µg/mL (≈ 5.04 µM)					
Cc1cc(N2CCOC2=O)ncc1-c1ccc2c(c1)OC[C@H]1[C@H](CO)OC(=O)N21	4 µg/mL (≈ 10.1 µM)	2 µg/mL (≈ 5.03 µM)	1 µg/mL (≈ 2.52 µM)	0.5 µg/mL (≈ 1.26 µM)	0.5 µg/mL (≈ 1.26 µM)	0.5 µg/mL (≈ 1.26 µM)					
CC(=O)N1CCN(c2ccc(-c3ccc4c(c3)OC[C@H]3[C@H](CO)OC(=O)N43)cn2)C1=O	4 µg/mL (≈ 9.42 µM)	8 µg/mL (≈ 18.8 µM)	8 µg/mL (≈ 18.8 µM)	4 µg/mL (≈ 9.42 µM)	4 µg/mL (≈ 9.42 µM)	8 µg/mL (≈ 18.8 µM)					
O=C1COCCN1c1ccc(-c2ccc3c(c2)OC[C@H]2[C@H](CO)OC(=O)N32)cn1	2 µg/mL (≈ 5.03 µM)	2 µg/mL (≈ 5.03 µM)	2 µg/mL (≈ 5.03 µM)	2 µg/mL (≈ 5.03 µM)	1 µg/mL (≈ 2.52 µM)	2 µg/mL (≈ 5.03 µM)					
C[C@@H](O)C(O)c1ccc(-c2ccc3c(c2)OC[C@H]2[C@H](CO)OC(=O)N32)cn1 (stereo partly specified)	4 µg/mL (≈ 10.7 µM)	2 µg/mL (≈ 5.37 µM)	1 µg/mL (≈ 2.69 µM)	1 µg/mL (≈ 2.69 µM)	2 µg/mL (≈ 5.37 µM)	2 µg/mL (≈ 5.37 µM)					
CN1CCC(Oc2ccc(-c3ccc4c(c3)OC[C@H]3[C@H](CO)OC(=O)N43)cn2)CC1	> 32 µg/mL	16 µg/mL (≈ 38.9 µM)	8 µg/mL (≈ 19.4 µM)	4 µg/mL (≈ 9.72 µM)	4 µg/mL (≈ 9.72 µM)	4 µg/mL (≈ 9.72 µM)					
O=C1O[C@@H](CO)[C@@H]2COc3cc(-c4ccc(N5C[C@@H]6CCCN[C@@H]6C5)nc4)ccc3N12	16 µg/mL (≈ 37.9 µM)	8 µg/mL (≈ 18.9 µM)	4 µg/mL (≈ 9.47 µM)	4 µg/mL (≈ 9.47 µM)	8 µg/mL (≈ 18.9 µM)	4 µg/mL (≈ 9.47 µM)					
Cc1cc(C#N)ncc1-c1ccc2c(c1)OC[C@H]1[C@H](CO)OC(=O)N21	4 µg/mL (≈ 11.9 µM)	1 µg/mL (≈ 2.96 µM)	0.25 µg/mL (≈ 0.741 µM)	0.25 µg/mL (≈ 0.741 µM)	0.25 µg/mL (≈ 0.741 µM)	0.25 µg/mL (≈ 0.741 µM)					
